Results pooled from the literature.
Each line is one published result; the experiments were not run side by side.
Observed: cell growth or viability

| Compound | cell line | technique | time | IC50 |
| --- | --- | --- | --- | --- |
| Oc1c(Br)cc(Br)c2cccnc12 | BEL-7404 | MTT | 48 h | 68.1 µM |
| COC(=O)CN=c1scc(-c2ccccc2)n1-c1ccccc1OC | Panc 04.03 | MTT | 72 h | 52.2 µM |
| COc1cc(C)c(-c2c(C)cc(OC)c3c(=O)cc(-c4ccc(Br)cc4)oc23)c2oc(-c3ccc(Br)cc3)cc(=O)c12 | HS27 | MTT | 24 h | > 200 µM |
| O=[N+]([O-])c1ccc(-c2nc3ccccc3n2Cc2ccccc2)cc1 | MDA-MB-231 | MTT | – | 8.32 µM |
| Cc1ccc2c(Br)cc(Br)c(O)c2n1 | BEL-7404 | MTT | 48 h | > 150 µM |
| COc1cc(OC)c2c(=O)cc(-c3ccc(C(F)(F)F)cc3)oc2c1-c1c(OC)cc(OC)c2c(=O)cc(-c3ccc(C(F)(F)F)cc3)oc12 | HS27 | MTT | 24 h | > 200 µM |
| Clc1ccc(-c2nc3ccccc3n2Cc2ccccc2)cc1 | MDA-MB-231 | MTT | – | 35 µM |
| COc1ccc(C[C@H]2CO[C@H](c3ccc(OC)c(OC)c3)[C@H]2COC(=O)C=C(C)C)cc1OC | rat VSMC | resazurin | 48 h | 34.3 µM |
| CC(=O)c1cccc(/N=N/c2cc(/C=C/C(=O)O)ccc2O)c1 | A-375 | MTT | – | > 50 µM |
| O=C(Nc1ccc2[nH]nc(-c3ccncc3)c2c1)[C@@H]1CCN(CC(=O)N2CCN(c3ccc(-c4ncccn4)cc3)CC2)C1 | A-375 | resazurin | 96 h | 0.037 µM |
| COc1cc(-c2ncn(/C=C\C(=O)OC(C)C)n2)cc(C(F)(F)F)c1 | Mono-Mac-1 | – | 72 h | 0.474 µM |
| COC(=O)/C=C/C=C/c1ccc2c(c1)OCO2 | MRC5 | SRB | – | 250 µM |
| COc1cc(C)cc2oc(-c3ccc(Br)cc3)cc(=O)c12 | HS27 | MTT | 24 h | > 200 µM |
| COc1ccc([C@H]2OC[C@H](Cc3ccc(C(C)(C)C)cc3)[C@@H]2CO)cc1OC | rat VSMC | resazurin | 48 h | 5 µM |
| Oc1ccc(Nc2nc(-c3ccc(Cl)cc3)cs2)cc1 | FF2441 | MTS | 48 h | > 100 µM |
| COC(=O)CN=c1scc(-c2ccccc2)n1-c1ccc(OC)cc1 | SiHa | MTT | 72 h | 2.32 µM |
| COc1cc(C)cc2oc(-c3ccc(C(F)(F)F)cc3)cc(=O)c12 | HS27 | MTT | 24 h | > 200 µM |
| CCOc1cc(-c2nc3ccccc3[nH]2)ccc1O | MDA-MB-231 | MTT | 48 h | 48.3 µM |
| COc1ccc(-c2cc(=O)c3c(OC)cc(C)c(-c4c(C)cc(OC)c5c(=O)cc(-c6ccc(OC)cc6)oc45)c3o2)cc1 | HS27 | MTT | 24 h | > 200 µM |

| Compound | cell line | technique | time | IC50 |
| --- | --- | --- | --- | --- |
| COc1ccnc(-c2cc(OC)ccn2)c1 | BEL-7404 | MTT | 48 h | > 50 µM |
| c1ccc2c(-c3nc4ccccc4[nH]3)c3ccccc3cc2c1 | MDA-MB-231 | MTT | 48 h | 8.4 µM |
| c1ccc(-c2ccccn2)nc1 | BEL-7404 | MTT | 48 h | > 50 µM |
| COc1cc(OC)c2c(=O)cc(-c3cccc(Br)c3)oc2c1 | HS27 | MTT | 24 h | 128 µM |
| C#Cc1cccc(Nc2ncnc3cc(OCCOC)c(OCCOC)cc23)c1 | A-375 | MTT | – | 4.14 µM |
| COC(=O)CN=c1scc(-c2ccccc2)n1-c1ccc(Cl)cc1 | Panc 04.03 | MTT | 72 h | 52.1 µM |
| COc1cccc2c1C(=O)c1c(O)c3c(c(O)c1C2=O)C[C@@](O)(C(=O)CO)C[C@@H]3O[C@H]1C[C@H](N)[C@H](O)[C@H](C)O1 | LLC-PK11 | neutral red | 48 h | 0.98 µg/mL |
| Cc1ccc2nc(-c3ccc4c(c3)OCO4)[nH]c2c1 | MDA-MB-231 | MTT | 48 h | > 100 µM |
| Nc1ccn([C@@H]2O[C@H](CO)[C@@H](O)C2(F)F)c(=O)n1 | Panc 04.03 | MTT | 72 h | 0.19 µM |
| COc1cc(C)c(-c2c(C)cc(OC)c3c(=O)cc(-c4ccc(N(C)C)cc4)oc23)c2oc(-c3ccc(N(C)C)cc3)cc(=O)c12 | HS27 | MTT | – | 180 µM |
| Clc1ccc(-c2nc3ccccc3n2Cc2ccccc2)cc1Cl | MDA-MB-231 | MTT | – | 52.5 µM |
| COc1cc2nccc(Oc3ccc(NC(=O)C4(C(=O)Nc5ccc(F)cc5)CC4)cc3)c2cc1OC | CMK | trypan blue | 72 h | > 5.91 µM |
| CCOc1cc(OCC)cc(C(=O)O[C@@H]2CN3Cc4c(cc5c(c4OC)OCO5)[C@@]24C=C[C@H](OC)C[C@@H]34)c1 | MRC5 | WST-1 | – | > 10 µM |
| Cc1ccc2nc(-c3c4ccccc4cc4ccccc34)[nH]c2c1 | MDA-MB-231 | MTT | 48 h | 36.8 µM |
| COc1cc(C)cc2oc(-c3ccccc3Br)cc(=O)c12 | HS27 | MTT | – | 130 µM |
| COC(=O)CN=c1scc(-c2ccccc2)n1-c1ccccc1[N+](=O)[O-] | Panc 04.03 | MTT | 72 h | 22.1 µM |
| C/C=C(/C)C(=O)OC[C@H]1[C@@H](Cc2ccc(F)cc2)CO[C@@H]1c1ccc(F)cc1 | rat VSMC | resazurin | 48 h | 4.7 µM |
| CC(=O)O[C@H]1C(=O)[C@@]2(C)[C@H]([C@H](OC(=O)c3ccccc3)[C@]3(O)C[C@H](OC(=O)[C@H](O)[C@@H](NC(=O)c4ccccc4)c4ccccc4)C(C)=C1C3(C)C)[C@]1(OC(C)=O)CO[C@@H]1C[C@@H]2O | MDA-MB-231 | MTT | – | 1.38 µM |
| COC(=O)CN=c1scc(-c2ccccc2)n1-c1ccc(C)cc1 | Panc 04.03 | MTT | 72 h | 50.3 µM |
